Bioassay records as filed in PubChem BioAssay.
Only some compounds are listed: those with a hit (about 2.5% of all), similar ones and a draw of the others.
SENP8 block-1: SENP8 protease inhibitors, primary screen, biochemical, luminescence | AID 2540, 2010 | inhibition, % at 10 µM | actives 1.2% (n = 330,000) | purified SENP8, Z-RLRGG-aminoluciferin cleavage | Sentrin-specific protease 8 (Homo sapiens), Q96LD8; in the data active = inhibition above about 50%
SENP1 inh: human SENP1 catalytic domain inhibitors, primary screen, biochemical, FRET, uHTS. actives 0.21% (n = 360,000). Sentrin-specific protease 1 (Homo sapiens), Q9P0U3. AID 624204, 2012. recombinant SENP1 catalytic domain, CyPet-SUMO1-YPet FRET cleavage. inhibition, % at 10 µM;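 active = inhibition at least 30% at 10 µM, raw YFP signal under a set limit, fluorescence ratio 0.5 to 1.5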;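 also: 0% = enzyme with DMSO and 100% = no enzyme wells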
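Material: hSENP1 catalytic domain, recombinant; medium: Tris pH 8 with BME, BSA, NP40 and catalase; compound: single concentration of 10 µM compound, 0.5% DMSO final; technique: FRET read of cyan and yellow fluorescence; timing: 50 min enzyme reaction, room temperature, light-protected; reagent: SFCypet-SUMO1-SFYpet substrate at 25 nM; control set: no-enzyme low, enzyme-DMSO high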
SENP7 inh: SENP7 protease inhibitors, primary screen, biochemical, luminescence, uHTS | AID 434973, 2010 | actives 1.5% (n = 330,000) | recombinant SENP7, Z-RLRGG-aminoluciferin luminescence, 40 min | inhibition, % at 5 µM | Sentrin-specific protease 7 (Homo sapiens), Q9BQF6;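 active = inhibition above about 50% at the single test dose, limit read from the data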;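 also: plate controls were DMSO with enzyme for no effect and no enzyme buffer wells for full effect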
Target sequence (Q9BQF6 706-1050 limits assumed): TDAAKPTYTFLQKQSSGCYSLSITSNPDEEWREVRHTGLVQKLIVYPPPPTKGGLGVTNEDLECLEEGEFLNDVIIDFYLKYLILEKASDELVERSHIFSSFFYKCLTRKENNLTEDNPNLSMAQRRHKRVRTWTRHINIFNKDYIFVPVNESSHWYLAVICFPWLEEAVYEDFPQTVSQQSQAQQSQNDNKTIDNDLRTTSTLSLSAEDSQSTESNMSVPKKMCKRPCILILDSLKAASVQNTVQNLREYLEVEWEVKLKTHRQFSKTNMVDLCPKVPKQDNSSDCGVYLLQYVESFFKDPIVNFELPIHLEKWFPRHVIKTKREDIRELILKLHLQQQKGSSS
SENP8 block-2: human SENP8 protease inhibitors, primary screen, biochemical, fluorescence, Nedd8 protein substrate, uHTS; Sentrin-specific protease 8 (Homo sapiens), Q96LD8; inhibition, % at 20 µM; recombinant SENP8; actives 0.64% (n = 360,000); in the data active = inhibition mostly above about 40%, no sharp cut-off; inactive = mostly below about 27%
SENP6 block: SENP6 protease inhibitors, primary screen, biochemical, luminescence, uHTS; Sentrin-specific protease 6 (Homo sapiens), Q9GZR1; Recombinant SENP6 catalytic domain, aminoluciferin luminescence; inhibition, % at 10 µM; actives 1.8% (n = 330,000);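 active = inhibition above about 50% at the single tested dose, limit read from the data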;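 also: plate controls were DMSO wells with enzyme for no effect and DMSO wells lacking enzyme for full effect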
SENP8 confirm: SENP8 protease inhibitors, retest, confirmation, biochemical, luminescence, single concentration. inhibition, % at 12.5 µM. Recombinant SENP8, Z-RLRGG-aminoluciferin luminescence, 60 min. actives 40% (n = 6,200). shares compounds with SENP7 inh;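 active = mean inhibition across replicates above about 50%, limit read from the data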
SENP6 confirm: SENP6 protease inhibitors, confirmation, biochemical, luminescence, single concentration; shares compounds with SENP7 inh; recombinant SENP6, Z-RLRGG-aminoluciferin luminescence; inhibition, % at 12.5 µM; actives 58% (n = 6,200); AID 488915, 2010
SENP7 conf: SENP7 protease inhibitors, retest, confirmation, biochemical, luminescence, single concentration; shares compounds with SENP7 inh; recombinant SENP7, Z-RLRGG-aminoluciferin luminescence, 40 min; inhibition, % at 12.5 µM; actives 69% (n = 6,200)
Casp3 select: caspase-3 protease inhibitors, confirmation, selectivity assay for SENP inhibitor project, biochemical, single concentration. shares compounds with SENP7 inh. purified caspase-3, Z-DEVD-aminoluciferin luminescence, 60 min. inhibition, % at 12.5 µM. actives 60% (n = 6,200);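 active = mean inhibition above about 50%, limit read from the data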;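 also: plate controls were enzyme with DMSO for no effect and wells without caspase-3 for full effect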
Luc interf: interferes with luciferase luminescence in SENP counter-screen. Pre-incubated SENP8/Z-RLRGG-aminoluciferin, luciferase luminescence interference. inhibition, % at 12.5 µM. shares compounds with SENP7 inh. AID 488919. actives 39% (n = 6,200);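 active = mean inhibition above about 50% when retested at one dose, limit read from the data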;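 also: plate controls were DMSO wells with completed reaction for no effect and substrate without enzyme for full effect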
Active calls of the source: *.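 The calls were made as follows, unless noted: active = mean inhibition above about 50% in the one-dose retest (limit read from the data); inactive = the rest.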

`CCOC(=O)c1cnc2c(-c3ccccc3)c(C)nn2c1N` gave SENP8 block-1 -7.5, SENP1 inh -0.6, SENP7 inh 1.3, SENP8 block-2 -345.6 and SENP6 block -14.1.
Screening CCOC(=O)c1ccc(NCc2nc3ccccc3n2C)cc1 returned SENP8 block-1 61.1*, SENP1 inh 2.7, SENP7 inh 79.1*, SENP8 block-2 8.7, SENP6 block 46.4, SENP8 confirm 82.1*, SENP6 confirm 83.2*, SENP7 conf 95.9*, Casp3 select 86.2* and Luc interf 83.2*.
Screening CCN(C(=O)COC(=O)c1cccc(NS(=O)(=O)c2ccc(F)c(F)c2)c1)C1CCS(=O)(=O)C1 (centres undefined) returned SENP8 block-1 -5.5, SENP7 inh 2.7 and SENP6 block -21.5.
`CC(C)NC1=C(Cl)C(=O)c2ccccc2C1=O` gave SENP8 block-1 33.6, SENP1 inh -1.9, SENP7 inh -6.7, SENP8 block-2 51.7*, SENP6 block 55.9*, SENP8 confirm 15.3, SENP6 confirm 45.1, SENP7 conf 13.9, Casp3 select 26.5 and Luc interf 4.9.
`O=C(Nc1ccc(NC(=O)c2ccco2)nc1)c1ccccn1` gave SENP8 block-1 24.5, SENP1 inh 1.0, SENP7 inh 50.7*, SENP8 block-2 5.5, SENP6 block 54.1*, SENP8 confirm -6.4, SENP6 confirm 35.7, SENP7 conf 74.5*, Casp3 select 80.5* and Luc interf 31.5.
For COC(=O)c1[nH]c2cccc(Cl)c2c1NC(=O)CN1CCN(CCO)CC1 the results were SENP8 block-1 0.7, SENP1 inh 0.8, SENP7 inh 100.9*, SENP8 block-2 -16.6, SENP6 block 13.5, SENP8 confirm 11.2, SENP6 confirm 9.9, SENP7 conf 0.2, Casp3 select -3.7 and Luc interf -3.2.
CCn1cc(C(=O)N[C@@H](CC(C)C)C(=O)NCCCn2ccnc2)c(=O)c2cc3c(cc21)OCO3 was read as SENP8 block-1 2.2, SENP1 inh 2.6, SENP7 inh 0.2, SENP8 block-2 -97.7 and SENP6 block -3.2.
CNc1nnc(-c2ccncc2)s1 was read as SENP8 block-1 -2.0, SENP1 inh 0.7, SENP7 inh -2.9, SENP8 block-2 -290.2 and SENP6 block -10.8.
CC(C)=CC(=O)Nc1ccc2c(c1)OCO2 was read as SENP8 block-1 50.3*, SENP1 inh 0.4, SENP7 inh 0.8, SENP8 block-2 7.7, SENP6 block 63.5*, SENP8 confirm 58.8*, SENP6 confirm 58.9*, SENP7 conf 83.6*, Casp3 select 86.1* and Luc interf 63.0*.
`C(#CC1CCCC1)c1ccc2c(c1)COc1c3ccccc3nn1-2` gave SENP8 block-1 26.0, SENP1 inh -0.7, SENP7 inh 2.2, SENP8 block-2 4.6 and SENP6 block 44.2.
